# Peptide text beside a SMILES is read from it.
# Biological target: Integrin alpha-IIb/beta-3 (Homo sapiens, UniProt P05106+P08514)
# Assay: Ability to inhibit binding of biotin-labeled human fibrinogen to immobilized fibrinogen receptor purified from human erythroleukemia (HEL) cells.
# In short: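 Purified GP IIb-IIIa (1 μg/mL, pH 7.4 Tris/NaCl/CaCl2 buffer) coated overnight at 4 °C, blocked with 3.5% BSA 2 h at 30 °C. Wells then incubated with 1 nM biotinylated fibrinogen plus graded compound concentrations, 3 h at 30 °C. IC50 from dose–response curves.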
# Sequence of Integrin alpha-IIb/beta-3 (P05106 27-788 limits assumed): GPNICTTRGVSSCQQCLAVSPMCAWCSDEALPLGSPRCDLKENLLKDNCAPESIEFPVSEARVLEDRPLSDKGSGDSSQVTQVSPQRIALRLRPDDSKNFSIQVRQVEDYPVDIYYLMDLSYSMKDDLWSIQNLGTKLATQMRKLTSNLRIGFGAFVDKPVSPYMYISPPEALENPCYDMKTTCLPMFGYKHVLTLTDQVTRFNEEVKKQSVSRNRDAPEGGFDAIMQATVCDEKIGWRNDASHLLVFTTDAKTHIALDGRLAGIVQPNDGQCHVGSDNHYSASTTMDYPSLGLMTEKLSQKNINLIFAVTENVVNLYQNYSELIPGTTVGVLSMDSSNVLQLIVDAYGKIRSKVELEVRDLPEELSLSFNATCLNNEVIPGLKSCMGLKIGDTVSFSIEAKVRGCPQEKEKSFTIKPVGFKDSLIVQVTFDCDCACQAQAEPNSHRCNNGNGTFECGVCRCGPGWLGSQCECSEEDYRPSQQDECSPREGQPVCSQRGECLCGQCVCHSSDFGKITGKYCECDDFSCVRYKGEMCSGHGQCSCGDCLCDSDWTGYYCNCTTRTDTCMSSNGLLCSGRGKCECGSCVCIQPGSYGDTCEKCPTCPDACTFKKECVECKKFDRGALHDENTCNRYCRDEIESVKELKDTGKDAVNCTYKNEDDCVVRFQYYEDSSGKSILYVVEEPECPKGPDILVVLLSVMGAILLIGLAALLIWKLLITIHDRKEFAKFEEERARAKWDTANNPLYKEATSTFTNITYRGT
# Sequence of Integrin alpha-IIb/beta-3 (P08514 32-887 limits assumed): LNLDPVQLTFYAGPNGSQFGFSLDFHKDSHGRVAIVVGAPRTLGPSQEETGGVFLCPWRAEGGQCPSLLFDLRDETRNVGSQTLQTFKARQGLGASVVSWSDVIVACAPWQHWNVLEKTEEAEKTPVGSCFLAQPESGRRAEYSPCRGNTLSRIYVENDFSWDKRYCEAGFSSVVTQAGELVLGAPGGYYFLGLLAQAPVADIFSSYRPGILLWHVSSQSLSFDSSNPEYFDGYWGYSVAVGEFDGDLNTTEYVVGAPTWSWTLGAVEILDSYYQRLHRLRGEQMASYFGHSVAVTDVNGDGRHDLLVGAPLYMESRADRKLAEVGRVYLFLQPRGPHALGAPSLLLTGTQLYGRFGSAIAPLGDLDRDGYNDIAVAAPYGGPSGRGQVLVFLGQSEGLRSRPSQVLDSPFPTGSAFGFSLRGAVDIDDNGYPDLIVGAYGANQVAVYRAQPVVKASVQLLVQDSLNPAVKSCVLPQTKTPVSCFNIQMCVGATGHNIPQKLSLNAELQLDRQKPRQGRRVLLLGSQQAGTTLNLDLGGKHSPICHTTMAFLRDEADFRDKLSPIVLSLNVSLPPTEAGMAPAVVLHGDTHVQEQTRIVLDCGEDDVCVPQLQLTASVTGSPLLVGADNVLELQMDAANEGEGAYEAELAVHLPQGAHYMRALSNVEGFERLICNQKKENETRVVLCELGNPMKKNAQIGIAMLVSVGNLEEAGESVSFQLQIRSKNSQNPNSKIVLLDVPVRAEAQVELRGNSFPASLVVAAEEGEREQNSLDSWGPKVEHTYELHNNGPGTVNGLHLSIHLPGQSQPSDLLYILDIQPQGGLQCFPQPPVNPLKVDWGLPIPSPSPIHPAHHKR
# Sequence of Integrin alpha-IIb/beta-3 (P08514 891-1039 limits assumed): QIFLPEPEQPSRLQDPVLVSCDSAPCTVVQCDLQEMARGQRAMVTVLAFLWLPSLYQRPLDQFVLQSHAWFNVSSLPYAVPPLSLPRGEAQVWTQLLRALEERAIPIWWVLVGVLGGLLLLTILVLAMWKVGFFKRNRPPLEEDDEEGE
row,IC50,SMILES
1,0.21 nM,N=C(N)c1ccc(C(=O)NCC(=O)N2CCN(CC(=O)O)C(=O)[C@@H]2CCC(=O)O)cc1
2,130 nM,N=C(N)c1cccc(C(=O)NCC(=O)N2CCN(CC(=O)O)C(=O)[C@@H]2CC(=O)O)c1
3,1.95 nM,N=C(N)c1ccc(C(=O)NCC(=O)N2CCN(CC(=O)O)C(=O)[C@@H]2Cc2ccccc2)cc1
4,16.4 nM,COC(=O)C[C@@H]1C(=O)N(CC(=O)O)CCN1C(=O)CNC(=O)c1ccc(C(=N)N)cc1
5,330 nM,N=C(N)c1ccc(C(=O)NCC(=O)N2CCN(CC(N)=O)C(=O)[C@@H]2CC(=O)O)cc1
6,63 nM,N=C(N)c1ccc(C(=O)NCC(=O)N2CCN(CCC(=O)O)C(=O)[C@@H]2CC(=O)O)cc1
7,0.29 nM,COC(=O)CC[C@H]1C(=O)N(CC(=O)O)CCN1C(=O)CNC(=O)c1ccc(C(=N)N)cc1
8,20 nM,N=C(N)NCC1CCC(C(=O)NCC(=O)N2CCN(CC(=O)O)C(=O)[C@@H]2CC(=O)O)CC1 (stereo not given in full)
9,210 nM,CN(C)C(N)=Nc1ccc(C(=O)NCC(=O)N2CCN(CC(=O)O)C(=O)[C@@H]2CC(=O)O)cc1
10,110 nM,N=C(N)NCCC[C@H](N)C(=O)NCC(=O)N[C@@H](CC(=O)O)C(=O)N[C@@H](Cc1ccccc1)C(=O)O (H-RGDF-OH)

# Reference: ChEMBL document CHEMBL1131469, “Novel non-peptide fibrinogen receptor antagonists. 1. Synthesis and glycoprotein IIb-IIIa antagonistic activities of 1,3,4-trisubstituted 2-oxopiperazine derivatives incorporating side-chain functions of the RGDF peptide” (J Med Chem, 1998)
